# Measured values reported in ChEMBL document CHEMBL3393009 (J Med Chem, 2015).
# Calls of active or inactive are those of the source. No cut-off for these calls is given here.
# What was measured:
# [1] = Clearance in rat liver microsomes; format: ADME; conditions: read-out: CLH
# [2] = target: Leucine-rich repeat serine/threonine-protein kinase 2 (Homo sapiens, UniProt Q5S007); assay: Inhibition of LRRK2 in human PBMCs by ActivX KiNativ method
# Mus musculus = assay: Effect on total LRRK2 protein level in BAC-transgenic C57BL/6J mouse kidney at 3 to 100 mg/kg, sc measured after 90 mins post dose; format: ADME, organism-based; parameters: dose 3-100 mg/kg, route subcutaneous; conditions: in vivo, 1.5 h
# [3] = Drug coverage index, ratio of average concentration ( 0 to 24 hrs) in Wistar Han rat at 6 to 60 mg/kg, po bid for 14 days to IC50 for LRRK2 […] phosphorylation in Wistar Han rat brain at 6 to 60 mg/kg, po bid for 14 days; format: ADME, organism-based; conditions: in vivo
# Summary of the method: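 Wistar Han rats (200–300 g, 8–11 weeks old) were dosed by oral gavage twice daily for 14 days. Vehicle was 10% propylene glycol/20% PEG400/70% 9.5% methocellulose.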
# Rattus norvegicus = assay: Toxicity in Wistar Han rat assessed as changes in clinical chemistry parameters at 6 to 60 mg/kg, po bid for 14 days; format: organism-based; parameters: dose 6-60 mg/kg, route oral; conditions: in vivo, 336 h
# Summary of the method: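 Wistar Han rats (200–300 g, 8–11 weeks) dosed by oral gavage twice daily for 14 days. Vehicle: 10% propylene glycol/20% PEG400/70% methylcellulose solution. RBC parameters, electrolytes, food consumption, body weight, clinical chemistry and urinary biomarkers recorded.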
# [4] = Cytotoxicity against human THLE cells by in-vitro ATP depletion assay; format: cell-based
# [5] = target: T1, Tyrosine-protein kinase JAK3 (Homo sapiens) (UniProt P52333); assay: Inhibition of JAK3 (JH1 domain-catalytic) (unknown origin) at 1 uM
# T1 sequence (whole entry): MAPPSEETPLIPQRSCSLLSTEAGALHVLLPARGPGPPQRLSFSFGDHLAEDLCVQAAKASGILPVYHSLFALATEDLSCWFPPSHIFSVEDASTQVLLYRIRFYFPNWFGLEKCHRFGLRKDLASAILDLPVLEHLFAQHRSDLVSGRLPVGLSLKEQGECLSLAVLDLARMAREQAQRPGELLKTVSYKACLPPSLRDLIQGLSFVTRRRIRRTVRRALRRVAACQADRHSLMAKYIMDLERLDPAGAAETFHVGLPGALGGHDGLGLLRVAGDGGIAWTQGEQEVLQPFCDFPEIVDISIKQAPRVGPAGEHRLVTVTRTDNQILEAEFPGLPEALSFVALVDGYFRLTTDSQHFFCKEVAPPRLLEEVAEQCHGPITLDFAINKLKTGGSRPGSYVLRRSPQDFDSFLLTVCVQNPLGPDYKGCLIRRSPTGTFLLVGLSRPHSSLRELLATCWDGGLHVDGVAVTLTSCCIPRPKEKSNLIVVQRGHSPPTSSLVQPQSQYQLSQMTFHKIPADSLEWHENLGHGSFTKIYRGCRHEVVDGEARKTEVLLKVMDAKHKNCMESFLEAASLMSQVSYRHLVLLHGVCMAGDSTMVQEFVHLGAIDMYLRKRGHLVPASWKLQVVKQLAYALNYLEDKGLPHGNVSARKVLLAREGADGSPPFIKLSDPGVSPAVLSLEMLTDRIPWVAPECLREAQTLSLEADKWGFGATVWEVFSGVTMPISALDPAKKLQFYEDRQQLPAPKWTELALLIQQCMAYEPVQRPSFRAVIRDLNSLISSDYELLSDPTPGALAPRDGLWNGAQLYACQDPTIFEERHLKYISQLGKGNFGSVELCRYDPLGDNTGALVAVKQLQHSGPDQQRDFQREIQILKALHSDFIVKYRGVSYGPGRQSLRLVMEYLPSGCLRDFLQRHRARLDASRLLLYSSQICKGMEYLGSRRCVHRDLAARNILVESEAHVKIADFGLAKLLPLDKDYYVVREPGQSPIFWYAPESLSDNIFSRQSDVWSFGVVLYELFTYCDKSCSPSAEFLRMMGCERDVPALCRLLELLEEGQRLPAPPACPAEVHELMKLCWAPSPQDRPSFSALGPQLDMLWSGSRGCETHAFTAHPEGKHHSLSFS
# Chain of Leucine-rich repeat serine/threonine-protein kinase 2 (Q5S007 whole entry): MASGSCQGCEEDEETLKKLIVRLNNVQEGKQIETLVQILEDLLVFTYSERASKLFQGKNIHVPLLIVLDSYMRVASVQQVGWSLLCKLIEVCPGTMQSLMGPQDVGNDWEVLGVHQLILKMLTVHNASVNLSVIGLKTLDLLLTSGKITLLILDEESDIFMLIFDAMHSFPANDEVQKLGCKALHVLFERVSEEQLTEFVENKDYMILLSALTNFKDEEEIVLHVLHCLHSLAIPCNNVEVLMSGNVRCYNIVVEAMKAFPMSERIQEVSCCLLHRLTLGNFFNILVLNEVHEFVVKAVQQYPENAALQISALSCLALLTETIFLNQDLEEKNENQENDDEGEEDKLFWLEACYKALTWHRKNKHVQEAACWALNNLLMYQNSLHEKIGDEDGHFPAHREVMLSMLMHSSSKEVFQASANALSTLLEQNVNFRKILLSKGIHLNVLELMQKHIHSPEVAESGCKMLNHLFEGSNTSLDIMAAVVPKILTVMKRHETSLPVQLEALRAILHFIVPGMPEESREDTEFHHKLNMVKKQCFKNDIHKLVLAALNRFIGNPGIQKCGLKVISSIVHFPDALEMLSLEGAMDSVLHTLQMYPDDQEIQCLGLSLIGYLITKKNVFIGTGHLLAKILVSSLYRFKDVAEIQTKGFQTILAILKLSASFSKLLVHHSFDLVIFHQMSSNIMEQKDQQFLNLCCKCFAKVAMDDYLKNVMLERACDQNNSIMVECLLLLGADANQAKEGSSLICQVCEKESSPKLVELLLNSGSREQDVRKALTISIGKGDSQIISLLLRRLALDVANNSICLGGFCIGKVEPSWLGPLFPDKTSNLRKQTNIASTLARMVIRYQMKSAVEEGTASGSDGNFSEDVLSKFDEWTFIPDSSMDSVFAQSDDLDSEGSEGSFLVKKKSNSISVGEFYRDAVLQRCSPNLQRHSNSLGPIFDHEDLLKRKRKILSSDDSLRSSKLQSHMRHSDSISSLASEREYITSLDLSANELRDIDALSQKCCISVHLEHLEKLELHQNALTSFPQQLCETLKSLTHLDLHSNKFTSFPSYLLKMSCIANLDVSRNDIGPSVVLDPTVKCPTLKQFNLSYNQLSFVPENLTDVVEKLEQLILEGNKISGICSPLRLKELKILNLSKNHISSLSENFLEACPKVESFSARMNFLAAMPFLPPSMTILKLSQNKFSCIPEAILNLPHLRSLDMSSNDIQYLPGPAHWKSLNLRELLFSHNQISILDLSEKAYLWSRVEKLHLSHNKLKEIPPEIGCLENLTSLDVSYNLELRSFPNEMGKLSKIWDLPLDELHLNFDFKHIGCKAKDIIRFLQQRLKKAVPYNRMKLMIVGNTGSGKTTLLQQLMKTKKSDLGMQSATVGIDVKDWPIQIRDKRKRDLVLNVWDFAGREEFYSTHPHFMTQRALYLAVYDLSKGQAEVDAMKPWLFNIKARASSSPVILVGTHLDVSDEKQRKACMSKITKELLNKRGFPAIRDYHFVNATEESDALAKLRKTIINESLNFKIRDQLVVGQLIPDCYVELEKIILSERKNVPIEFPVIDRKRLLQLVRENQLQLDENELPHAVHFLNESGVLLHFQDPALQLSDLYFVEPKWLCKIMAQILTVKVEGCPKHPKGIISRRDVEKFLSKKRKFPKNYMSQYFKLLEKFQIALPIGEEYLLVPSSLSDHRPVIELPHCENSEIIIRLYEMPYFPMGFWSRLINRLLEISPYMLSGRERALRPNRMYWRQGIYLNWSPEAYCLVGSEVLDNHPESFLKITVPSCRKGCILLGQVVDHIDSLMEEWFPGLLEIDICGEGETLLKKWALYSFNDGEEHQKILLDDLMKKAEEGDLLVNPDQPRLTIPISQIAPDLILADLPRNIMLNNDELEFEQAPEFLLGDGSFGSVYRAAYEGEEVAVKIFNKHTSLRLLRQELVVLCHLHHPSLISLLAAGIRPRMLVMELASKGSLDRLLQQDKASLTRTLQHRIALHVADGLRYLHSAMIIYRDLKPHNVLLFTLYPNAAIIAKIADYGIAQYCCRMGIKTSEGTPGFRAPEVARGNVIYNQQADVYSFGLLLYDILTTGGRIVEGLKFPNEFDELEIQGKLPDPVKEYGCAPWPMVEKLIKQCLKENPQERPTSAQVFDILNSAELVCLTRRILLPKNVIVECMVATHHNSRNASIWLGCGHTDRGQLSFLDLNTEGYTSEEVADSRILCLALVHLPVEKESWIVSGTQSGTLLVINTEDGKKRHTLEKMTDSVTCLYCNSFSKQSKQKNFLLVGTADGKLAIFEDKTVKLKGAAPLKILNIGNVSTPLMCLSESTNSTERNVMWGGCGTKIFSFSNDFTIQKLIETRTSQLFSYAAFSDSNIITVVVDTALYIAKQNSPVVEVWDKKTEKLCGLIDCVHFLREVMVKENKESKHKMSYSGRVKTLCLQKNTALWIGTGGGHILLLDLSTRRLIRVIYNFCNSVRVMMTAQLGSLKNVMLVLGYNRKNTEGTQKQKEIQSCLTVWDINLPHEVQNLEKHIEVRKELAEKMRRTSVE
smiles,measurement,setting,value
N#Cc1cccc(-c2c[nH]c3ncnc(N4CCOCC4)c23)c1,CLint scaled,[1],131 mL/min/kg
same,IC50,[2],0.015 µM
same,Activity,Mus musculus,Non-toxic
same,Ratio,[3],31
same,Activity,Rattus norvegicus,Non-toxic
same,IC50,[4],> 223 µM
same,inhibition,[5],inactive
